Experimental data: ChEMBL document CHEMBL1123950, “N-(Retinoyl)amino acids. Synthesis and chemopreventive activity in vitro” (1988)

Columns and labels:
Cricetinae gen. sp. [1] = experiment: Reversal of keratinization in vitamin A deficient hamster trachea culture; type: functional, Cricetulus griseus; conditions: read-out: ED50 (the source's name)
Summary of the method: (§1)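 Tracheas from 29-31-day-old hamsters kept on a vitamin A free diet, cultured in serum-free CMRL 1066 (insulin 1.0 μg/mL, hydrocortisone hemisuccinate 0.1 μg/mL, glutamine 2 mM, Garamycin 50 μg/mL), 50% O2/45% N2/5% CO2, rocked at 36 °C. Retinoid-free for 3 days, then retinoid in DMSO (0.1% final) for 7 days. Fixed in formalin; squamous metaplasia graded mild 2-10%, marked 10-40%, severe >40%.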

Cricetinae gen. sp. [2] = experiment: Cultures with severe degree of squamous metaplasia at a conc of 10e-9 M; type: functional, Cricetulus griseus
Summary of the method: (§2)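 Tracheas from 29-31-day-old hamsters fed a vitamin A free diet; cultured in serum-free CMRL 1066 (insulin 1.0 μg/mL, hydrocortisone hemisuccinate 0.1 μg/mL, glutamine 2 mM, Garamycin 50 μg/mL), 50% O2/45% N2/5% CO2, rocked, 36 °C. Retinoid-free 3 days, then retinoid in DMSO (final 0.1%) for 7 days; medium and gas changed three times. Formalin-fixed day 10; squamous metaplasia graded: mild 2-10%, marked 10-40%, severe >40%.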

Cricetinae gen. sp. [3] = experiment: Cultures with mild degree of squamous metaplasia at a conc of 10e-11 M; type: functional, Cricetulus griseus; summary of the method: as §2
Cricetinae gen. sp. [4] = experiment: Cultures with no evidence of squamous metaplasia at a conc of 10e-10 M; type: functional, Cricetulus griseus; summary of the method: as §2
Cricetinae gen. sp. [5] = experiment: Cultures with minimal degree of squamous metaplasia at a conc of 10e-8 M; type: functional, Cricetulus griseus; summary of the method: as §2
Cricetinae gen. sp. [6] = experiment: Cultures with marked degree of squamous metaplasia at a conc of 10e-9 M; type: functional, Cricetulus griseus; summary of the method: as §2
Cricetinae gen. sp. [7] = experiment: Cultures with minimal degree of squamous metaplasia at a conc of 10e-10 M; type: functional, Cricetulus griseus; summary of the method: as §2
Cricetinae gen. sp. [8] = experiment: Reversal of keratinization in vitamin A deficient hamster trachea culture at a conc of 10e-8 M; type: functional, Cricetulus griseus; conditions: read-out: ED50 (the source's name); summary of the method: as §1
Cricetinae gen. sp. [9] = experiment: Cultures with severe degree of squamous metaplasia at a conc of 10e-8 M; type: functional, Cricetulus griseus; summary of the method: as §2
Cricetinae gen. sp. [10] = experiment: Cultures with severe degree of squamous metaplasia at a conc of 10e-11 M; type: functional, Cricetulus griseus; summary of the method: as §2
Cricetinae gen. sp. [11] = experiment: Cultures with no evidence of squamous metaplasia at a conc of 10e-8 M; type: functional, Cricetulus griseus; summary of the method: as §2
Cricetinae gen. sp. [12] = experiment: Cultures with mild degree of squamous metaplasia at a conc of 10e-10 M; type: functional, Cricetulus griseus; summary of the method: as §2
Cricetinae gen. sp. [13] = experiment: Cultures with minimal degree of squamous metaplasia at a conc of 10e-11 M; type: functional, Cricetulus griseus; summary of the method: as §2
Cricetinae gen. sp. [14] = experiment: Cultures with no evidence of squamous metaplasia at a conc of 10e-9 M; type: functional, Cricetulus griseus; summary of the method: as §2
Cricetinae gen. sp. [15] = experiment: Cultures with minimal degree of squamous metaplasia at a conc of 10e-9 M; type: functional, Cricetulus griseus; summary of the method: as §2
Cricetinae gen. sp. [16] = experiment: Cultures with severe degree of squamous metaplasia at a conc of 10e-10 M; type: functional, Cricetulus griseus; summary of the method: as §2
Cricetinae gen. sp. [17] = experiment: Cultures with marked degree of squamous metaplasia at a conc of 10e-8 M; type: functional, Cricetulus griseus; summary of the method: as §2
Cricetinae gen. sp. [18] = experiment: Cultures with mild degree of squamous metaplasia at a conc of 10e-9 M; type: functional, Cricetulus griseus; summary of the method: as §2
Cricetinae gen. sp. [19] = experiment: Cultures with marked degree of squamous metaplasia at a conc of 10e-10 M; type: functional, Cricetulus griseus; summary of the method: as §2
Cricetinae gen. sp. [20] = experiment: Cultures with no evidence of squamous metaplasia at a conc of 10e-11 M; type: functional, Cricetulus griseus; summary of the method: as §2
Cricetinae gen. sp. [21] = experiment: Cultures with mild degree of squamous metaplasia at a conc of 10e-8 M; type: functional, Cricetulus griseus; summary of the method: as §2
Cricetinae gen. sp. [22] = experiment: Cultures with marked degree of squamous metaplasia at a conc of 10e-11 M; type: functional; summary of the method: as §2
L1210 [23] = experiment: Inhibition of proliferation of L1210 cells in culture at a conc 10 ug/mL; type: functional, Mus musculus; parameters: scale not given: the % may be the effect or the level left
Summary of the method: (§3)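 L1210 suspension of about 10⁵ cells treated with retinoid at 1-40 μg/mL, 37 °C for 48 h; cells counted at 0 and 48 h, three cultures averaged per concentration. % of control = 100 × (treated 48 h − 0 h count)/(control 48 h − 0 h count).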

L1210 [24] = experiment: Inhibition of proliferation of L1210 cells in culture at a conc 20 ug/mL; type: functional, Mus musculus; parameters: scale not given: the % may be the effect or the level left; summary of the method: as §3
HEp-2 [25] = experiment: Viability of human epidermoid carcinoma cells (H.Ep-2) at a conc 40 ug/mL; type: functional
Summary of the method: (§4)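 Human epidermoid carcinoma H.Ep.-2 cells, clone-colony viability assay with retinoid at 1-40 μg/mL; incubated 37 °C for 12 days, stained, colonies counted. % of control = 100 × treated colonies/control colonies.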

HEp-2 [26] = experiment: Viability of human epidermoid carcinoma cells (H.Ep-2) at a conc 20 ug/mL; type: functional; summary of the method: as §4
L1210 [27] = experiment: Inhibition of proliferation of L1210 cells in culture at a conc 1 ug/mL; type: functional, Mus musculus; parameters: scale not given: the % may be the effect or the level left; summary of the method: as §3
HEp-2 [28] = experiment: Viability of human epidermoid carcinoma cells (H.Ep-2) at a conc 1 ug/mL; type: functional; summary of the method: as §4
HEp-2 [29] = experiment: Viability of human epidermoid carcinoma cells (H.Ep-2) at a conc 10 ug/mL; type: functional; summary of the method: as §4
L1210 [30] = experiment: Inhibition of proliferation of L1210 cells in culture at a conc 40 ug/mL; type: functional, Mus musculus; parameters: scale not given: the % may be the effect or the level left; summary of the method: as §3

CC1=C(/C=C/C(C)=C/C=C/C(C)=C\C(=O)O)C(C)(C)CCC1 [ISOTRETINOIN]
EC50 (Cricetinae gen. sp. [1]): 30 pM

CC1=C(/C=C/C(C)=C/C=C/C(C)=C\C(=O)NC(C)C(=O)O)C(C)(C)CCC1 (configuration not stated)
Culture (Cricetinae gen. sp. [2]): 0% | Culture (Cricetinae gen. sp. [3]): 0% | Culture (Cricetinae gen. sp. [4]): 36% | Culture (Cricetinae gen. sp. [5]): 0% | Culture (Cricetinae gen. sp. [6]): 40% | Culture (Cricetinae gen. sp. [7]): 0% | EC50 (Cricetinae gen. sp. [8]): 700 pM | Culture (Cricetinae gen. sp. [9]): 0% | Culture (Cricetinae gen. sp. [10]): 15% | Culture (Cricetinae gen. sp. [11]): 100% | Culture (Cricetinae gen. sp. [12]): 21% | Culture (Cricetinae gen. sp. [13]): 0% | Culture (Cricetinae gen. sp. [14]): 47% | Culture (Cricetinae gen. sp. [15]): 0% | Culture (Cricetinae gen. sp. [16]): 7% | Culture (Cricetinae gen. sp. [17]): 0% | Culture (Cricetinae gen. sp. [18]): 13% | Culture (Cricetinae gen. sp. [19]): 36% | Culture (Cricetinae gen. sp. [20]): 14% | Culture (Cricetinae gen. sp. [21]): 0% | Culture (Cricetinae gen. sp. [22]): 71%

CC1=C(/C=C/C(C)=C/C=C/C(C)=C/C(=O)O)C(C)(C)CCC1 [TRETINOIN]
EC50 (Cricetinae gen. sp. [1]): 30 pM

CC1=C(/C=C/C(C)=C/C=C/C(C)=C/C(=O)NCC(=O)O)C(C)(C)CCC1
Control (L1210 [23]): 70% | Control (L1210 [24]): 19% | Control (HEp-2 [25]): 13% | Control (HEp-2 [26]): 12% | Control (L1210 [27]): 68% | Control (HEp-2 [28]): 116% | Control (HEp-2 [29]): 67%

CC1=C(/C=C/C(C)=C/C=C/C(C)=C/C(=O)NCCO)C(C)(C)CCC1
EC50 (Cricetinae gen. sp. [1]): 100 pM

CC1=C(/C=C/C(C)=C/C=C/C(C)=C/C(=O)NC(Cc2ccc(O)cc2)C(=O)O)C(C)(C)CCC1 (configuration not stated)
Culture (Cricetinae gen. sp. [2]): 0% | Culture (Cricetinae gen. sp. [4]): 14% | Culture (Cricetinae gen. sp. [5]): 0% | Culture (Cricetinae gen. sp. [6]): 50% | Culture (Cricetinae gen. sp. [7]): 0% | EC50 (Cricetinae gen. sp. [8]): 3000 pM | Culture (Cricetinae gen. sp. [9]): 0% | Culture (Cricetinae gen. sp. [11]): 75% | Culture (Cricetinae gen. sp. [12]): 14% | Culture (Cricetinae gen. sp. [14]): 38% | Culture (Cricetinae gen. sp. [15]): 0% | Culture (Cricetinae gen. sp. [16]): 14% | Culture (Cricetinae gen. sp. [17]): 25% | Culture (Cricetinae gen. sp. [18]): 12% | Culture (Cricetinae gen. sp. [19]): 58% | Culture (Cricetinae gen. sp. [21]): 0%

CCNC(=O)/C=C(C)/C=C/C=C(C)/C=C/C1=C(C)CCCC1(C)C
EC50 (Cricetinae gen. sp. [1]): 1000 pM

CC1=C(/C=C/C(C)=C/C=C/C(C)=C\C(=O)NCCO)C(C)(C)CCC1
EC50 (Cricetinae gen. sp. [1]): 300 pM | Control (L1210 [23]): 57% | Control (L1210 [24]): 56% | Control (L1210 [30]): 0.5% | Control (HEp-2 [25]): 27% | Control (HEp-2 [26]): 21% | Control (L1210 [27]): 76% | Control (HEp-2 [28]): 61% | Control (HEp-2 [29]): 38%
